ChEMBL document CHEMBL4130487, “A pentanoic acid derivative targeting matrix metalloproteinase-2 (MMP-2) induces apoptosis in a chronic myeloid leukemia cell line” (Eur J Med Chem, 2017)

These molecules were tested against 72 kDa type IV collagenase (Homo sapiens, UniProt P08253) (assay: Inhibition of recombinant human MMP2 (Tyr110 to Asp452 residues) using Ac-Pro-Leu-Gly-S-Leu-Leu-Gly-OEt as substrate after 1 hr measured at 1 min time interval for 30 mins by microplate photometric method). Conditions: not given.
Summary of the method: (§1)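 Commercial MMP kits; compound preincubated with enzyme before chromogenic substrate was added. Reactions at 37 °C for 1 h, with at least six inhibitor concentrations in triplicate. Absorbance at 410 nm read every 1 min for 30 min. NNGH used as reference inhibitor. IC50 taken from semi-logarithmic dose-response plots.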

Chain of 72 kDa type IV collagenase (P08253 whole entry): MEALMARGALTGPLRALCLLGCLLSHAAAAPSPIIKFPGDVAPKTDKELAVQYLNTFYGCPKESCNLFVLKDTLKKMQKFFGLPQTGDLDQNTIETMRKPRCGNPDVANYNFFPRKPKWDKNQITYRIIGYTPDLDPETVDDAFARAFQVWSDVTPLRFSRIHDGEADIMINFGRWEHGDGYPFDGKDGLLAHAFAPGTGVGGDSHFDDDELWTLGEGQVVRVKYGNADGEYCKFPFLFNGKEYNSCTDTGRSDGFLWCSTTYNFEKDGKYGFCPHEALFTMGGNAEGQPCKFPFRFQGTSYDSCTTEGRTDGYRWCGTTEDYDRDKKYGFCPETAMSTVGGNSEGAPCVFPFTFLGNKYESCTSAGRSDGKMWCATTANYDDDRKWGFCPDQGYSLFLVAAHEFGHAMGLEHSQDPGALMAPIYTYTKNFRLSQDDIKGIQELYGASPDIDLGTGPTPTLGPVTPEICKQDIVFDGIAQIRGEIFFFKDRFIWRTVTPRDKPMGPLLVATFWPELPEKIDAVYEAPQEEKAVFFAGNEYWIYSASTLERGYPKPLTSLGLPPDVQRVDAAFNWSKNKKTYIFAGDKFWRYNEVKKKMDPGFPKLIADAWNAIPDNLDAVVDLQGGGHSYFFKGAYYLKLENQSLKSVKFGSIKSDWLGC

Structure (SMILES) | IC50 [µM]
CCCCNC(=O)CC[C@H](NS(=O)(=O)c1ccc([N+](=O)[O-])cc1)C(=O)O | 4.07
O=C(CC[C@H](NS(=O)(=O)c1ccc([N+](=O)[O-])cc1)C(=O)O)NCc1ccccc1 | 0.21
CNC(=O)CC[C@H](NS(=O)(=O)c1ccc([N+](=O)[O-])cc1)C(=O)O | 2.85
NC(=O)CC[C@H](NS(=O)(=O)c1ccc([N+](=O)[O-])cc1)C(=O)O | 1.65

What follows are molecules tested against Matrix metalloproteinase-9 (Homo sapiens, UniProt P14780) (assay: Inhibition of recombinant human MMP9 (Phe107 to Pro449 residues) expressed in Escherichia coli using Ac-Pro-Leu-Gly-S-Leu-Leu-Gly-OEt as substrate after 1 hr measured at 1 min time interval for 30 mins by microplate photometric method). Conditions: not given.
Summary of the method: as §1

Chain of Matrix metalloproteinase-9 (P14780 whole entry): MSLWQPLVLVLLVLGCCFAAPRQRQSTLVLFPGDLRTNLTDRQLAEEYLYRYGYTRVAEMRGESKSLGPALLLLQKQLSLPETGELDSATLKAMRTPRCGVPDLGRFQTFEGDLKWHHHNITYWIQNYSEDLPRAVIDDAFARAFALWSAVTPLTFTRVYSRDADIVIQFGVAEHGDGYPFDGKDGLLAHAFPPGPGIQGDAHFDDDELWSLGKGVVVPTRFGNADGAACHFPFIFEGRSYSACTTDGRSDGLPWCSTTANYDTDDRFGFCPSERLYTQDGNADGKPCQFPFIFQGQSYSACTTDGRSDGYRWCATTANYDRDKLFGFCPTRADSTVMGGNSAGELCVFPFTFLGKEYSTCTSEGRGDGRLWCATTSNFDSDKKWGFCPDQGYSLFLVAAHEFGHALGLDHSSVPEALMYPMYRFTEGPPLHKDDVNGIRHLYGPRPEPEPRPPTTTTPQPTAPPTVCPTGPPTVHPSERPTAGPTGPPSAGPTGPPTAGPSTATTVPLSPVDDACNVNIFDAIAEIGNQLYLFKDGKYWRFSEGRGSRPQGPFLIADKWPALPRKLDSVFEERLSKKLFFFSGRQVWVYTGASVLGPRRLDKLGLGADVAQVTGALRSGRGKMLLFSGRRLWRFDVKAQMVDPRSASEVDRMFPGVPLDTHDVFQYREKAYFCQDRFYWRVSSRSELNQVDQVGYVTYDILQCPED

Structure (SMILES) | IC50 [µM]
CCCCNC(=O)CC[C@H](NS(=O)(=O)c1ccc([N+](=O)[O-])cc1)C(=O)O | 6.36
O=C(CC[C@H](NS(=O)(=O)c1ccc([N+](=O)[O-])cc1)C(=O)O)NCc1ccccc1 | 6.37
CNC(=O)CC[C@H](NS(=O)(=O)c1ccc([N+](=O)[O-])cc1)C(=O)O | 7.5
NC(=O)CC[C@H](NS(=O)(=O)c1ccc([N+](=O)[O-])cc1)C(=O)O | 7

The molecules below were run against MMP-2/MMP-9 (Homo sapiens) (UniProt P08253+P14780) (assay: Selectivity ratio of IC50 for recombinant human MMP9 (Phe107 to Pro449 residues) expressed in Escherichia coli to IC50 for recombinant human MMP2 (Tyr110 to Asp452 residues)). Conditions: not given.

Structure (SMILES) | Ratio IC50
O=C(CC[C@H](NS(=O)(=O)c1ccc([N+](=O)[O-])cc1)C(=O)O)NCc1ccccc1 | > 25
CNC(=O)CC[C@H](NS(=O)(=O)c1ccc([N+](=O)[O-])cc1)C(=O)O | 2.63
NC(=O)CC[C@H](NS(=O)(=O)c1ccc([N+](=O)[O-])cc1)C(=O)O | 4.24

What follows are molecules tested on A549 (assay: Cytotoxicity against human A549 cells assessed as reduction in cell viability after 48 hrs by MTT assay). Conditions: A549, 48 h.
Format: functional, cell-based
Summary of the method: (§2)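 A549, MDA-MB-231, K562, U937 and PBMC (PBMC from healthy donors) seeded at 1×10^3 cells/well and left 24 h, then exposed to compounds for 48 h at 37 °C, 5% CO2. Adherent lines were grown in DMEM, the others in RPMI-1640 with 10% heat-inactivated FBS. MTT read-out; viability expressed as % of untreated control. IC50 taken as the concentration giving 50% viability loss.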

Structure (SMILES) | IC50 [µM]
CCCCNC(=O)CC[C@H](NS(=O)(=O)c1ccc([N+](=O)[O-])cc1)C(=O)O | 276
O=C(CC[C@H](NS(=O)(=O)c1ccc([N+](=O)[O-])cc1)C(=O)O)NCc1ccccc1 | 343
CNC(=O)CC[C@H](NS(=O)(=O)c1ccc([N+](=O)[O-])cc1)C(=O)O | > 500
NC(=O)CC[C@H](NS(=O)(=O)c1ccc([N+](=O)[O-])cc1)C(=O)O | > 500

Each molecule was assayed on MDA-MB-231 (assay: Cytotoxicity against human MDA-MB-231 cells assessed as reduction in cell viability after 48 hrs by MTT assay). Conditions: MDA-MB-231, 48 h.
Format: functional, cell-based
Summary of the method: as §2

Structure (SMILES) | IC50 [µM]
CCCCNC(=O)CC[C@H](NS(=O)(=O)c1ccc([N+](=O)[O-])cc1)C(=O)O | > 500
O=C(CC[C@H](NS(=O)(=O)c1ccc([N+](=O)[O-])cc1)C(=O)O)NCc1ccccc1 | 175
CNC(=O)CC[C@H](NS(=O)(=O)c1ccc([N+](=O)[O-])cc1)C(=O)O | > 500
NC(=O)CC[C@H](NS(=O)(=O)c1ccc([N+](=O)[O-])cc1)C(=O)O | > 500

The molecules below were run on K562 (assay: Cytotoxicity against human K562 cells assessed as reduction in cell viability after 48 hrs by MTT assay). Conditions: K562, 48 h.
Format: functional, cell-based
Summary of the method: as §2

Structure (SMILES) | IC50 [µM]
CCCCNC(=O)CC[C@H](NS(=O)(=O)c1ccc([N+](=O)[O-])cc1)C(=O)O | 19.7
O=C(CC[C@H](NS(=O)(=O)c1ccc([N+](=O)[O-])cc1)C(=O)O)NCc1ccccc1 | 23.4
CNC(=O)CC[C@H](NS(=O)(=O)c1ccc([N+](=O)[O-])cc1)C(=O)O | > 500
NC(=O)CC[C@H](NS(=O)(=O)c1ccc([N+](=O)[O-])cc1)C(=O)O | > 500

The molecules below were run on U-937 (assay: Cytotoxicity against human U937 cells assessed as reduction in cell viability after 48 hrs by MTT assay). Conditions: U-937, 48 h.
Format: functional, cell-based
Summary of the method: as §2

Structure (SMILES) | IC50 [µM]
CCCCNC(=O)CC[C@H](NS(=O)(=O)c1ccc([N+](=O)[O-])cc1)C(=O)O | 94
O=C(CC[C@H](NS(=O)(=O)c1ccc([N+](=O)[O-])cc1)C(=O)O)NCc1ccccc1 | 102
CNC(=O)CC[C@H](NS(=O)(=O)c1ccc([N+](=O)[O-])cc1)C(=O)O | > 500
NC(=O)CC[C@H](NS(=O)(=O)c1ccc([N+](=O)[O-])cc1)C(=O)O | > 500

The molecules below were run on PBMC (assay: Cytotoxicity against human PBMC assessed as reduction in cell viability after 48 hrs by MTT assay). Conditions: not given.
Format: cell-based
Summary of the method: as §2

Structure (SMILES) | IC50 [µM]
CCCCNC(=O)CC[C@H](NS(=O)(=O)c1ccc([N+](=O)[O-])cc1)C(=O)O | > 1000
O=C(CC[C@H](NS(=O)(=O)c1ccc([N+](=O)[O-])cc1)C(=O)O)NCc1ccccc1 | > 1000
CNC(=O)CC[C@H](NS(=O)(=O)c1ccc([N+](=O)[O-])cc1)C(=O)O | > 1000
NC(=O)CC[C@H](NS(=O)(=O)c1ccc([N+](=O)[O-])cc1)C(=O)O | > 1000

Each molecule was assayed against T1, Interstitial collagenase (Homo sapiens, UniProt P03956) (assay: Inhibition of recombinant human MMP1 (Phe100 to Gln268 residues) using Ac-Pro-Leu-Gly-S-Leu-Leu-Gly-OEt as substrate after 1 hr measured at 1 min time interval for 30 mins by microplate photometric method). Conditions: not given.
T1 sequence (P03956 whole entry): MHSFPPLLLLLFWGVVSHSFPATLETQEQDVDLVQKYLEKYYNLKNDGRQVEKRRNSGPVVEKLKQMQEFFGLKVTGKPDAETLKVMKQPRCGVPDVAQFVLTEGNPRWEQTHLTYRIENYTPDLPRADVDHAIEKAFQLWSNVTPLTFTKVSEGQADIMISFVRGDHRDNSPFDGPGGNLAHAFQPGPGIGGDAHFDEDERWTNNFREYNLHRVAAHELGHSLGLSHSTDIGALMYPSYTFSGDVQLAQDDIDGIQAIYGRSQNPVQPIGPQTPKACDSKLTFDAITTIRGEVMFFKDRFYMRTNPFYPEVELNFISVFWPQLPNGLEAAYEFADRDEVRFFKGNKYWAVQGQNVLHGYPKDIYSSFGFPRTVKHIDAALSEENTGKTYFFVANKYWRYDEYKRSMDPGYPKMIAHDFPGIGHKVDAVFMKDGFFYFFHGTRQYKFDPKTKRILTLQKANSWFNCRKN
Summary of the method: as §1

Structure (SMILES) | IC50 [µM]
CCCCNC(=O)CC[C@H](NS(=O)(=O)c1ccc([N+](=O)[O-])cc1)C(=O)O | > 500
O=C(CC[C@H](NS(=O)(=O)c1ccc([N+](=O)[O-])cc1)C(=O)O)NCc1ccccc1 | > 500
CNC(=O)CC[C@H](NS(=O)(=O)c1ccc([N+](=O)[O-])cc1)C(=O)O | > 500
NC(=O)CC[C@H](NS(=O)(=O)c1ccc([N+](=O)[O-])cc1)C(=O)O | > 500

Each molecule was assayed against Neutrophil collagenase (Homo sapiens, UniProt P22894) (assay: Inhibition of recombinant human MMP8 (Phe99 to Gln269 residues) expressed in Escherichia coli using Ac-Pro-Leu-Gly-S-Leu-Leu-Gly-OEt as substrate after 1 hr measured at 1 min time interval for 30 mins by microplate photometric method). Conditions: not given.
Summary of the method: as §1

Chain of Neutrophil collagenase (P22894 whole entry): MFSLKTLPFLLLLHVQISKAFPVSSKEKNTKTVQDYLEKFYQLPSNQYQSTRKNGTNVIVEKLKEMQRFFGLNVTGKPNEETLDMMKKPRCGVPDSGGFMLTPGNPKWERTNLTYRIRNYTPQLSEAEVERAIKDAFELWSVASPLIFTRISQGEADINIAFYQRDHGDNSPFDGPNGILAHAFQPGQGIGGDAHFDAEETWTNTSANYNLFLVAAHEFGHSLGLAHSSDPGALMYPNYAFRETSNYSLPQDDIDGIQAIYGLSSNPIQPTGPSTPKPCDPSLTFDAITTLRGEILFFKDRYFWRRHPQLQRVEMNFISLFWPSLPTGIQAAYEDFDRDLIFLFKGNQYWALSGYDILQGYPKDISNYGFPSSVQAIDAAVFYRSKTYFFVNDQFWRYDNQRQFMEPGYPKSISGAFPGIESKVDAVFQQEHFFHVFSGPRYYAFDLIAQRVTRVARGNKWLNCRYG

Structure (SMILES) | IC50 [µM]
CCCCNC(=O)CC[C@H](NS(=O)(=O)c1ccc([N+](=O)[O-])cc1)C(=O)O | 346
O=C(CC[C@H](NS(=O)(=O)c1ccc([N+](=O)[O-])cc1)C(=O)O)NCc1ccccc1 | 173
CNC(=O)CC[C@H](NS(=O)(=O)c1ccc([N+](=O)[O-])cc1)C(=O)O | 401
NC(=O)CC[C@H](NS(=O)(=O)c1ccc([N+](=O)[O-])cc1)C(=O)O | 199

These molecules were tested against Macrophage metalloelastase (Homo sapiens, UniProt P39900) (assay: Inhibition of recombinant human MMP12 (Phe99 to Leu271 residues) expressed in Escherichia coli using Ac-Pro-Leu-Gly-S-Leu-Leu-Gly-OEt as substrate after 1 hr measured at 1 min time interval for 30 mins by microplate photometric method). Conditions: not given.
Summary of the method: as §1

Chain of Macrophage metalloelastase (P39900 whole entry): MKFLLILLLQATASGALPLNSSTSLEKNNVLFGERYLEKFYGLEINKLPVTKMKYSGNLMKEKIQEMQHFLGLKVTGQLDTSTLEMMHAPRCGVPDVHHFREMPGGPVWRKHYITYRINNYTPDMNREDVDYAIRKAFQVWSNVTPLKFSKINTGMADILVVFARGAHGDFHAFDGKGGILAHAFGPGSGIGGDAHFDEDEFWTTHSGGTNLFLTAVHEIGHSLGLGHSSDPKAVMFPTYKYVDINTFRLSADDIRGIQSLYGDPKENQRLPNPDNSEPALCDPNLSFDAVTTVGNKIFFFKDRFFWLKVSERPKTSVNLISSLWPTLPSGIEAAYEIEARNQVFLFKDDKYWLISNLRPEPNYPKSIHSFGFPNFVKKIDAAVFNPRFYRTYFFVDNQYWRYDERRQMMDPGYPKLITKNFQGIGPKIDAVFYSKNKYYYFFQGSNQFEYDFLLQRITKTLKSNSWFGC

Structure (SMILES) | IC50 [µM]
CCCCNC(=O)CC[C@H](NS(=O)(=O)c1ccc([N+](=O)[O-])cc1)C(=O)O | 198
O=C(CC[C@H](NS(=O)(=O)c1ccc([N+](=O)[O-])cc1)C(=O)O)NCc1ccccc1 | 95.2
CNC(=O)CC[C@H](NS(=O)(=O)c1ccc([N+](=O)[O-])cc1)C(=O)O | > 500
NC(=O)CC[C@H](NS(=O)(=O)c1ccc([N+](=O)[O-])cc1)C(=O)O | 100

What follows are molecules tested against Matrix metalloproteinase-14 (Homo sapiens, UniProt P50281) (assay: Inhibition of recombinant human MMP14 (Tyr112 to Arg298 residues) expressed in Escherichia coli using Ac-Pro-Leu-Gly-S-Leu-Leu-Gly-OEt as substrate after 1 hr measured at 1 min time interval for 30 mins by microplate photometric method). Conditions: not given.
Summary of the method: as §1

Structure (SMILES) | IC50 [µM]
CCCCNC(=O)CC[C@H](NS(=O)(=O)c1ccc([N+](=O)[O-])cc1)C(=O)O | 111
O=C(CC[C@H](NS(=O)(=O)c1ccc([N+](=O)[O-])cc1)C(=O)O)NCc1ccccc1 | 109
CNC(=O)CC[C@H](NS(=O)(=O)c1ccc([N+](=O)[O-])cc1)C(=O)O | > 500
NC(=O)CC[C@H](NS(=O)(=O)c1ccc([N+](=O)[O-])cc1)C(=O)O | 76.3
